In ChEMBL document CHEMBL2331336, “Discovery and structure-activity relationship of 1,3-cyclohexyl amide derivatives as novel mGluR5 negative allosteric modulators” (Bioorg Med Chem Lett, 2013):
Values after ≈ are worked out from the molar mass of the structure shown.

How the values were obtained:
[1] = target: T1, Metabotropic glutamate receptor 5 (Homo sapiens, UniProt P41594); test: Antagonist activity at human mGluR5 expressed in HEK293 cells assessed as inhibition of Ca2+ mobilization by FLIPR assay; type: functional, cell-based
[2] = Kinetic solubility of the compound in potassium phosphate buffer after 4 hrs; type: physicochemical; conditions: read-out: Kinetic_solubility
In short: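 Kinetic solubility: compound from 10 mM DMSO stock diluted into 25 mM potassium phosphate buffer and shaken 4 h. Supernatant analyzed by UPLC with PDA detection at 254 nm.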

[3] = target: T2, Metabotropic glutamate receptor 1 (Rattus norvegicus, UniProt P23385); test: Antagonist activity at rat mGluR1 expressed in HEK293 cells assessed as inhibition of Ca2+ mobilization by FLIPR assay; type: functional, cell-based
In short: (§1)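 Rat mGluR1 stably in HEK293 cells (1.5% calf serum medium), seeded 24 h earlier, Fluo-4 loaded 1 h at 37 °C in HBSS/HEPES pH 7.4 with probenecid. Curves fitted with Hill equation.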

[4] = system: Liver; test: Intrinsic clearance in mouse liver microsomes; type: ADME, Microsome
[5] = target: T1, Metabotropic glutamate receptor 5; test: Displacement of [3H]-ABP688 from human mGluR5 expressed in HEK293 cells after 60 mins by scintillation counting; type: cell-based
[6] = target: T2, Metabotropic glutamate receptor 1; test: Agonist activity at rat mGluR1 expressed in HEK293 cells assessed as Ca2+ mobilization by FLIPR assay; type: functional, cell-based; in short: as §1
[7] = system: Liver microsomes; test: Intrinsic clearance in rat liver microsomes; type: ADME, Microsome
[8] = Plasma protein binding in human; type: ADME, cell-free; conditions: read-out: PPB (converted)
[9] = system: Liver microsomes; test: Intrinsic clearance in human liver microsomes; type: ADME, Microsome; design: unit not given here
[10] = Partition co-efficient, log D at pH 7.4 of the compound by shake flask method; type: physicochemical; conditions: buffer

T2 sequence (P23385 whole entry): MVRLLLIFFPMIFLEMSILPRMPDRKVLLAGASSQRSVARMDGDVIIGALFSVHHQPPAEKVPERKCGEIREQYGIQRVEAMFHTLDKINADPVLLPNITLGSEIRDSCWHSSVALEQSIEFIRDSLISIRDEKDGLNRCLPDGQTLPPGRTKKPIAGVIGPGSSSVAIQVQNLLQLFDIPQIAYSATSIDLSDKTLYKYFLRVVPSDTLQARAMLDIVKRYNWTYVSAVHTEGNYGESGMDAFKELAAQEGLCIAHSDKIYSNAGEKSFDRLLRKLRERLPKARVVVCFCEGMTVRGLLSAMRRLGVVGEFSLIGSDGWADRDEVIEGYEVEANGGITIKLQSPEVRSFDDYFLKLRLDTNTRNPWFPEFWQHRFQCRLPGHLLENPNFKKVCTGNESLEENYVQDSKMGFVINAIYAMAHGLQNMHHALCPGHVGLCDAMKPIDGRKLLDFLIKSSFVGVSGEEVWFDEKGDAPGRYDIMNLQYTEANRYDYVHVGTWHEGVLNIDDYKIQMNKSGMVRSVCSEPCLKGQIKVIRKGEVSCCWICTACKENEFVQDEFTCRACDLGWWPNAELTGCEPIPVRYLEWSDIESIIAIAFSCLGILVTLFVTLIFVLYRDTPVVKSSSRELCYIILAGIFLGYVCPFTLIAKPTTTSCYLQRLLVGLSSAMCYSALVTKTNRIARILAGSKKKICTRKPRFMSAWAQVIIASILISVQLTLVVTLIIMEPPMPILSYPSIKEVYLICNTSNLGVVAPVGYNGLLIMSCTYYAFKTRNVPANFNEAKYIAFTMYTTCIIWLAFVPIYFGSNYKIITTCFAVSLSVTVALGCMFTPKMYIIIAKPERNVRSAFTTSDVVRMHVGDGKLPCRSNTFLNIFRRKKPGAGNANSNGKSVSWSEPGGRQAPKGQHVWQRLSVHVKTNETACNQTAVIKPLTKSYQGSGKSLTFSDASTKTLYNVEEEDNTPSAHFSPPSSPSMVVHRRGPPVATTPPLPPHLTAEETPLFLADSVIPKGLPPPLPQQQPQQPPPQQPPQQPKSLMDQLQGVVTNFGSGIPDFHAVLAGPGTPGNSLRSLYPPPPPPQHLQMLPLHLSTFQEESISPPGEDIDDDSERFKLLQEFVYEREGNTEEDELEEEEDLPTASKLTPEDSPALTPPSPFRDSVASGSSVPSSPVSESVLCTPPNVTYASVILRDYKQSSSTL
T1 sequence (P41594 whole entry): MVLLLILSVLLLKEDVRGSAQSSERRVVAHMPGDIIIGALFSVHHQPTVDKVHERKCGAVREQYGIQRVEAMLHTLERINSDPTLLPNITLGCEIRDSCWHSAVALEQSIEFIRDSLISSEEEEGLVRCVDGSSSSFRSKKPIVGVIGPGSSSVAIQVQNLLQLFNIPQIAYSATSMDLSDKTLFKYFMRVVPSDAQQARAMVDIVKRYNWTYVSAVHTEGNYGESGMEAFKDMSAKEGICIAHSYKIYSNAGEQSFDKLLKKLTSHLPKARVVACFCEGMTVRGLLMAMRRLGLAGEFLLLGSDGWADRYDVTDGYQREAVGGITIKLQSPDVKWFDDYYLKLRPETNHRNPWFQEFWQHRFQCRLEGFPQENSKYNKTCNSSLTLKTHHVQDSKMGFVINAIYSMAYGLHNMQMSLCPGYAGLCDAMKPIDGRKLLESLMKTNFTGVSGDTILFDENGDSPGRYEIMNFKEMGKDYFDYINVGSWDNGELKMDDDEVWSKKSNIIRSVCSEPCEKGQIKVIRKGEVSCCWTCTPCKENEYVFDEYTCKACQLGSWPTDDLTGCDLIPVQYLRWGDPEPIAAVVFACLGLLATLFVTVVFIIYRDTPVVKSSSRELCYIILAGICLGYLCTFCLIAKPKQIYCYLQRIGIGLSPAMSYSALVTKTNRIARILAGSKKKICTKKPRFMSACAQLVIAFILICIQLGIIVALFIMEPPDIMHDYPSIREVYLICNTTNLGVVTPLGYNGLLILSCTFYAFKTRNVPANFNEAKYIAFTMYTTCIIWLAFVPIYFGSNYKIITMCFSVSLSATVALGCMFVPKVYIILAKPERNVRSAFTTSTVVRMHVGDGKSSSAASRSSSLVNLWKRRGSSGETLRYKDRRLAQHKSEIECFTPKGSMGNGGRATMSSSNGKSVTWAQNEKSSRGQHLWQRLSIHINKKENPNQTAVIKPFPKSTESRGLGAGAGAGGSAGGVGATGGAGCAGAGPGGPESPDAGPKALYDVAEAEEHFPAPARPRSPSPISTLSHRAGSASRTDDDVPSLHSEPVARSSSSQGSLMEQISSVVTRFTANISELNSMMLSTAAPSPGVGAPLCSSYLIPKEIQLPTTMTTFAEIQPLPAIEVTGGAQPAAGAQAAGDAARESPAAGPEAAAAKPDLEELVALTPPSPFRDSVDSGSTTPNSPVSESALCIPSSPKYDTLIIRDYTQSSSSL

IC50 [1] | Structure (SMILES) | other results
593 nM | O=C(N[C@H]1CCC[C@H](NC(=O)c2cccc(F)c2)C1)c1cccc(F)c1 | 
5000 nM | O=C(N[C@@H]1CCC[C@@H](C(=O)Nc2ccccn2)C1)c1cccc(Cl)c1 | 
789 nM | COc1cccc(C(=O)N[C@H]2CCC[C@H](NC(=O)c3cccc(Cl)c3)C2)c1 (relative stereo) | 
> 10000 nM | N#Cc1cccc(C(=O)N[C@@H]2CCC[C@@H](C(=O)Nc3ccccn3)C2)c1 | 
314 nM | O=C(NC1CCCC(NC(=O)c2ccccn2)C1)c1cccc(Cl)c1 (racemic) | 
231 nM | N#Cc1cccc(C(=O)N[C@@H]2CCC[C@@H](NC(=O)c3ccccn3)C2)c1 | solubility kinetic at 4 h [2]: 240 µM (≈ 83.6 µg/mL); IC50 [3]: > 10000 nM; Intrinsic clearance [4]: 1.8 mL/min; Ki [5]: 1270 nM; EC50 [6]: > 10000 nM; Intrinsic clearance [7]: 8.3 mL/min; fraction unbound [8]: 0.157; Intrinsic clearance [9]: 0.5
647 nM | O=C(NC1CCCC2(CN=C(c3cccc(Cl)c3)O2)C1)c1ccccn1 (mixture of isomers) | Ki [5]: 30 nM
2910 nM | O=C(N[C@@H]1CCC[C@@]2(CN=C(c3cccc(Cl)c3)O2)C1)c1ccccn1 | 
> 10000 nM | N#Cc1cccc(C(=O)N[C@H]2CCC[C@H](NC(=O)c3ccccn3)C2)c1 | 
59 nM | O=C(N[C@@H]1CCC[C@@H](NC(=O)c2cccc(Cl)c2)C1)c1cccc(F)c1 | solubility kinetic at 4 h [2]: 5.4 µM (≈ 2.02 µg/mL); IC50 [3]: 2100 nM; Ki [5]: 211 nM; EC50 [6]: > 10000 nM; Intrinsic clearance [7]: 9.4 mL/min; logD [10]: > 5; fraction unbound [8]: 0.039; Intrinsic clearance [9]: 0.8
290 nM | Cc1cccc(C(=O)N[C@H]2CCC[C@H](NC(=O)c3cccc(Cl)c3)C2)n1 (racemic) | Ki [5]: 582 nM
1000 nM | Cc1cccc(C(=O)N[C@H]2CCC[C@H](NC(=O)c3ccccn3)C2)c1 (relative stereo) | 
468 nM | O=C(N[C@H]1CCC[C@H](C(=O)Nc2cccc(Cl)c2)C1)c1ccccn1 | 
> 10000 nM | COc1cccc(C(=O)NC2CCCC(NC(=O)c3ccccn3)C2)c1 (mixture of isomers) | 
> 10000 nM | N#Cc1cccc(C(=O)N[C@@H]2CCC[C@H](NC(=O)c3ccccn3)C2)c1 (relative stereo) | 
139 nM | O=C(NC1CCCC(NC(=O)c2cccc(Cl)c2)C1)c1cccc(Cl)c1 (mixture of isomers) | 
425 nM | O=C(N[C@H]1CCC[C@H](NC(=O)c2ncccn2)C1)c1cccc(Cl)c1 (relative stereo) | Ki [5]: 3790 nM
> 10000 nM | O=C(NC1CCCC2(CN=C(c3cccc(Cl)c3)O2)C1)c1ccncc1 (mixture of isomers) | 
72 nM | Cc1cccc(C(=O)N[C@@H]2CCC[C@@]3(CN=C(c4cccc(Cl)c4)O3)C2)n1 (relative stereo) | 
228 nM | O=C(N[C@H]1CCC[C@H](NC(=O)c2cccc(Cl)c2)C1)c1ccccc1 (relative stereo) | Ki [5]: 672 nM
473 nM | CN(C)c1ccc(C(=O)N[C@H]2CCC[C@H](NC(=O)c3cccc(Cl)c3)C2)cc1 | 
612 nM | O=C(N[C@H]1CCC[C@H](NC(=O)c2cccc(Cl)c2)C1)c1cccnc1 (relative stereo) | 

IC50 [1] | Structure (SMILES) | other results
> 10000 nM | O=C(NC1CCCC2(CN=C(c3cccc(Cl)c3)O2)C1)c1cccnc1 (mixture of isomers) | 
1510 nM | Cc1cccc(C(=O)N[C@H]2CCC[C@@]3(CN=C(c4cccc(Cl)c4)O3)C2)n1 (relative stereo) | 
86 nM | O=C(NC1CCCC(NC(=O)c2cccc(Cl)c2)C1)c1cccc(F)c1 (racemic) | Ki [5]: 320 nM
1150 nM | O=C(N[C@H]1CCC[C@H](NC(=O)c2ccccn2)C1)c1ccccn1 | 
> 10000 nM | O=C(Cc1ccccn1)N[C@H]1CCC[C@H](NC(=O)c2cccc(Cl)c2)C1 (relative stereo) | 
3400 nM | Cc1ccnc(C(=O)N[C@H]2CCC[C@H](NC(=O)c3cccc(Cl)c3)C2)c1 (relative stereo) | 
> 10000 nM | O=C(N[C@H]1CCC[C@H](NC(=O)c2ccccn2)C1)c1cccc(Cl)c1 | 
9600 nM | O=C(N[C@H]1CCC[C@H](NC(=O)c2cccc(Cl)c2)C1)c1cccc(F)c1 | 
175 nM | O=C(N[C@H]1CCC[C@H](NC(=O)c2ccccc2F)C1)c1cccc(Cl)c1 (relative stereo) | Ki [5]: 760 nM
7840 nM | Cc1cccnc1C(=O)N[C@H]1CCC[C@H](NC(=O)c2cccc(Cl)c2)C1 (relative stereo) | 
5230 nM | Cc1cccc(C(=O)N[C@@H]2CCC[C@@]3(CN=C(c4cccc(Cl)c4)O3)C2)n1 | 
194 nM | O=C(N[C@H]1CCC[C@H](NC(=O)c2cccc(Cl)c2)C1)c1ccc(F)cc1 (relative stereo) | Ki [5]: 492 nM
671 nM | N#Cc1cccnc1C(=O)NC1CCCC(NC(=O)c2cccc(Cl)c2)C1 (mixture of isomers) | Ki [5]: 1250 nM
> 10000 nM | CN(C(=O)c1cccc(Cl)c1)C1CCCC(NC(=O)c2cccc(Cl)c2)C1 (stereo unspecified) | 
1510 nM | O=C(N[C@@H]1CCC[C@H](NC(=O)c2ccccn2)C1)c1cccc(Cl)c1 (relative stereo) | 
> 10000 nM | CN(C(=O)c1cccc(Cl)c1)C1CCCC(N(C)C(=O)c2cccc(Cl)c2)C1 (stereo unspecified) | 
266 nM | COc1ccc(C(=O)N[C@H]2CCC[C@H](NC(=O)c3cccc(Cl)c3)C2)cc1 (relative stereo) | Ki [5]: 674 nM
> 10000 nM | CN(C)c1cccc(C(=O)N[C@H]2CCC[C@H](NC(=O)c3cccc(Cl)c3)C2)c1 (relative stereo) | 
531 nM | N#Cc1cccc(C(=O)NC2CCCC(NC(=O)c3ccccn3)C2)c1 (racemic) | Ki [5]: 1540 nM
1370 nM | O=C(N[C@H]1CCC[C@H](NC(=O)c2cnccn2)C1)c1cccc(Cl)c1 (relative stereo) | 
857 nM | O=C(N[C@H]1CCC[C@H](NC(=O)C2CCCCC2)C1)c1cccc(Cl)c1 (relative stereo) | 
300 nM | O=C(N[C@H]1CCC[C@H](NC(=O)c2cccc(Cl)c2)C1)c1ccncc1 (relative stereo) | Ki [5]: 445 nM
